Hits are enriched below; roughly 4.1% of the tested compounds scored in any of these assays.
UPR CHOP act: activators of apoptotic CHOP UPR arm, primary screen, cell-based, CHO-CHOP luciferase reporter, luminescence, uHTS; actives 0.34% (n = 330,000); UPR activation; percent of tunicamycin response over DMSO baseline; activation, % at 10 µM;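 active = at 10 µM dose, activation of 40% or more, normalized to positive control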;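 note: 100% = tunicamycin at 10 µg/mL and 0% = DMSO alone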
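assay system = CHO CHOP reporter cells | amount = 500 CHO-CHOP cells per well | buffer or medium = F12 with 10% FBS | incubation = 16-18 h cell attachment, then 6 h compound exposure, 37 °C | detection = luminescence read with Steady-Glo | read-out = percent activation relative to tunicamycin control | controls = tunicamycin high control, DMSO low control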
UPR XBP1 act: activators of adaptive XBP1 UPR arm, primary screen, cell-based, CHO-XBP1 luciferase reporter, luminescence, uHTS. AID 463104, 2010. actives 0.33% (n = 330,000). IRE1-XBP1 UPR activation; percent of tunicamycin response, DMSO as zero. activation, % at 20 µM;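 active = versus positive control, 20 µM dose yields 30% or more activation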;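 note: 100% = tunicamycin at 10 µg/mL and 0% = DMSO only wells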
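Material: CHO cell line with stable XBP1 luciferase reporter; buffer or medium: F12 medium containing 10% fetal bovine serum; compound: single point, 20 µM final compound, 1% DMSO; incubation: 6 h treatment, 37 °C; measured by: glow luminescence from Steady-Glo reagent; evaluation: activation, % of tunicamycin; control set: tunicamycin high, DMSO low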
Apaf1 inhib: inhibitors of human Apaf-1 apoptosome, primary screen, biochemical, DEVD-Rh110 fluorescence, uHTS; reconstituted apoptosome caspase-3 activity; AID 489030, 2010; Apoptotic protease-activating factor 1 (Homo sapiens), O14727; inhibition, % at 20 µM; actives 0.71% (n = 330,000); active = inhibition of at least 40% at 20 µM;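 note: plate controls were DMSO wells for no effect and DEVD-CHO caspase inhibitor wells for full effect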
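Medium: Hepes buffer, pH 7.5 / System: biochemical Apaf-1 apoptosome reconstitution / Measured by: Rh110 fluorescence, excitation 480 nm, emission 540 nm / Times: compound with Apaf-1, dATP, procaspase-3 30 min, then 50 min reaction, room temperature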
UBC13 polyUb: UBC13 polyubiquitin chain formation inhibitors, primary screen, biochemical, TR-FRET, uHTS | inhibition, % at 20 µM | actives 0.47% (n = 330,000) | Ubiquitin-conjugating enzyme E2 N (Homo sapiens), P61088 | AID 485273, 2010; in the data active = inhibition above about 45%, passing the limit was not always enough
Mdm2-MdmX inh: inhibitors of human Mdm2-MdmX association, primary screen, cell-based, luminescence, split luciferase, SaOS-2, uHTS | Protein Mdm4 (Homo sapiens) + E3 ubiquitin-protein ligase Mdm2 (Homo sapiens), … | SaOS-2 split-luciferase Mdm2/MdmX complementation | inhibition, % at 8 µM | actives 3% (n = 330,000);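 active = inhibition of at least 50% at 8 µM in the primary screen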
Target sequence (O15151 whole entry, looked up): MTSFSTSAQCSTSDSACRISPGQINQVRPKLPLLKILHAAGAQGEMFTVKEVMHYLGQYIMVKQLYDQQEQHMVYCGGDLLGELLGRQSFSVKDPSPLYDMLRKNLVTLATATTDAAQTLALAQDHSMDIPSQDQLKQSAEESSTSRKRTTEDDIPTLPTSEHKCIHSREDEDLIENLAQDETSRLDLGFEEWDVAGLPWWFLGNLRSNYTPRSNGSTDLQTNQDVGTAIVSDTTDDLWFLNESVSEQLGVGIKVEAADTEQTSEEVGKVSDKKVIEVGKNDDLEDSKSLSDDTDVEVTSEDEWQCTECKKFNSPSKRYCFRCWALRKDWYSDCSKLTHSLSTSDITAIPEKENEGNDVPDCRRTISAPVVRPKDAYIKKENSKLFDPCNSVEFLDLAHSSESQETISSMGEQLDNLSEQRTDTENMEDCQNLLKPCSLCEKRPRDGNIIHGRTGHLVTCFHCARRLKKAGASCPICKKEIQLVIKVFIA
Target sequence (Q00987 whole entry, looked up): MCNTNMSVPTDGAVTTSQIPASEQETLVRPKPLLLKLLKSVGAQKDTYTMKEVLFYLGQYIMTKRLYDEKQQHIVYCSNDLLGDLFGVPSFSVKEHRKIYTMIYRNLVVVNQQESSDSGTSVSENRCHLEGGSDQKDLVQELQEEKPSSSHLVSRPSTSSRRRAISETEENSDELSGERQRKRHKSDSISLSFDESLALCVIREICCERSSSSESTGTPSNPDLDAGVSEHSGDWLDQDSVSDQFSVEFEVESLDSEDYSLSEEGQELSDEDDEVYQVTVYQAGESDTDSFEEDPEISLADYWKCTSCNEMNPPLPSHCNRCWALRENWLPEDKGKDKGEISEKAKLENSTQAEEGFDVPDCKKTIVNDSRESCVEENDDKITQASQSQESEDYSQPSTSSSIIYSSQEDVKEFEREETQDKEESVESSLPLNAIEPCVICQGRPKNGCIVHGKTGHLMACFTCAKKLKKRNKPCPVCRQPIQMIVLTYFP
Starred values were filed as active, the others as inactive.

SMILES	UPR CHOP act	UPR XBP1 act	Apaf1 inhib	UBC13 polyUb	Mdm2-MdmX inh
CC1=NN(c2ccc(C(=O)O)cc2)C(=O)/C1=C/c1ccc(-c2ccccc2F)o1	12	4	58*	-34	9
CC(C)c1onc(C(=O)N2CCN(c3ccc(F)cc3)CC2)c1[N+](=O)[O-]	1	-4	-6	1	3
Cc1ccc(F)c(NC(=S)Nc2cccc3ccccc23)c1	3	3	78*	-30	17
C#CCOCCOCCOCCNc1nc(N2CCN(C(=O)[C@H](CCCCN)n3cc(C(N)CO)nn3)CC2)nc(N2CCN(C(=O)[C@H](CCCCN)n3cc(C(N)COC(=O)C(F)(F)F)nn3)CC2)n1 (stereo partly specified)	1	2	10	76*	-25
Cc1ccc2oc(-c3ccc(NC(=O)c4ccncc4)cc3O)nc2c1	6	3	11	10	-55
COC(=O)CSc1nnc([C@H](Cc2ccccc2)NC(=O)OC(C)(C)C)o1	0	-1	-3	3	-31
CCOC(=O)C1CCCN(c2cc(NCCCO)c([N+](=O)[O-])c3nonc23)C1 (stereo unspecified)	-1	0	40*	-18	-34
CC(=O)N1CCc2c(sc(NC(=O)c3cccc(N4C(=O)CCC4=O)c3)c2C(N)=O)C1	0	-4	57*	-13	25
COC(=O)c1ccccc1NC(=O)Cn1c(=O)n(CCC(=O)NC2CCN(Cc3ccccc3)CC2)c(=O)c2ccccc21	-1	-2	-20	11	35
CCCSc1cc(NCCOC(=O)CCC)c([N+](=O)[O-])c2nonc12	6	-4	15	-9	-7
CNC[C@H]1Oc2ccc(NC(=O)Nc3ccc(OC)cc3)cc2C(=O)N([C@@H](C)CO)C[C@H]1C	0	-1	45*	48*	18
Cc1ccc(N=Cc2cccc(O)c2O)c(C)c1	-1	1	93*	-6	-8
Cc1c(C(=O)O)[nH]c2c1C(=O)CC(c1ccc(C(C)(C)C)cc1)C2 (stereo unspecified)	4	4	6	1	-9
COc1ccc([C@@H]2CC=C(C(=O)O)[C@H](c3ccc(F)cc3)N2S(=O)(=O)c2ccccc2C)cc1	-2	0	8	-11	4
Cc1ccc(C)c(OCC(O)CN2CCC(Cc3ccccc3)CC2)c1 (stereo unspecified)	0	-6	6	11	46
CCO/C=C1\C(=O)N(c2ccccc2)C(=O)c2ccccc21	-1	0	2	4	17
CCOC(=O)c1sc(=S)n(-c2ccc(Cl)cc2)c1SC	-2	1	8	-7	7
O=S(=O)(Nc1cc(Sc2ncn[nH]2)c(O)c2ccccc12)c1ccccc1	3	11	94*	-56	-8
COc1ccc(NC(=S)Nc2cccc3ccccc23)cc1OC	2	-1	83*	-42	15
O=C(CN1C(=O)CCC1=O)c1ccc(-c2ccccc2)cc1	3	0	8	19	-13
C#CCOCCOCCOCCNc1nc(N2CCN(C(=O)[C@H]([C@@H](C)CC)n3cc([C@@H](N)Cc4ccc(O)cc4)nn3)CC2)nc(N2CCN(C(=O)[C@H](Cc3cc4ccccc4[nH]3)n3cc([C@@H](N)C(C)CC)nn3)CC2)n1 (stereo partly specified)	1	-3	49*	78*	22
COc1ccc2nc(-c3ccco3)c(-c3ccco3)nc2c1	2	2	39	7	5
O=C(COc1ccc(C(=O)c2ccc(F)cc2)cc1)NCc1ccc(F)cc1	-2	-2	12	-5	40
CCCCC(=Nc1ccc(N)cc1)C1=C(O)C(C(=O)OC)C(C)(C)CC1=O (stereo unspecified)	2	-1	62*	-29	-22
C=CCNC(=O)c1oc2ccc(S(=O)(=O)N3CCC4(CC3)OCCO4)cc2c1C	1	-4	8	2	13
SMILES	UPR CHOP act	UPR XBP1 act	Apaf1 inhib	UBC13 polyUb	Mdm2-MdmX inh
Cc1ccc(SCc2cc(-c3ccc(Cl)cc3)no2)cc1	3	-2	78*	3	-25
O=C(Nc1ccc(C2=NCCN2)cc1)c1ccc(Cl)c(C(=O)Nc2ccc(C3=NCCN3)cc2)c1	0	-3	32	106*	7
CN(C)c1ccc(/C=N/NC(=O)CN(c2cccc(Cl)c2)S(C)(=O)=O)cc1Br	-2	1	30	1	20
CNC[C@@H]1Oc2ccc(NC(=O)Nc3cccc4ccccc34)cc2C(=O)N([C@@H](C)CO)C[C@@H]1C	-1	0	57*	48*	-5
Nc1c(C(=O)NCc2ccco2)c2nc3ccccc3nc2n1CCc1ccc(F)cc1	11	-1	78*	-17	7
CCOc1cc(/C=C2\C(=O)N(c3ccc(C(N)=O)cc3)N=C2C)ccc1OC(=O)c1cccs1	0	0	93*	-51	31
ONc1cccnc1-n1nc(C(F)(F)F)cc1C(F)(F)F	0	1	47*	-49	6
C#CCOCCOCCOCCNc1nc(N2CCN(C(=O)CCCCCCCCCCNC(=O)Cn3cc(CCCCCN)nn3)CC2)nc(N2CCN(C(=O)CCCCCCCCCCNC(=O)[C@H](CO)n3cc(CCCCCN)nn3)CC2)n1	-1	4	63*	117*	27
CC(=O)c1cccc(NC(=S)Nc2cccc3ccccc23)c1	3	7	81*	-31	-53
CC(=O)c1ccc(NC(=S)Nc2cccc3cnccc23)cc1	0	-1	96*	-58	20
CCOP(=O)(OCC)c1nc(-c2ccc(F)cc2)oc1NCc1ccccc1	1	0	23	11	24
COC(=O)c1ccc(NC(=O)c2ccc(NS(=O)(=O)c3cccc4cccnc34)cc2)cc1	-1	-6	19	5	27
